Where “and” joins values, the source holds several entries; their conditions need not be identical. Equal values may be shown once.
What was measured:
Fibroblast = assay: Multiplex assay against human fibroblast; assay type: toxicity, cell-based
Procedure, shortened: (§1)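 Cells were classed with CellPathfinder machine-learning gating, first as Hoechst high-intensity objects or normal cells, then (normal cells) as healthy, pyknosed or fragmented nuclei, and finally (pyknosed cells) as mitotic or apoptotic. Staining of live cells at seeding used Hoechst33342, BioTracker Green Microtubule Cytoskeleton Dye, MitoTracker Red and Annexin V Alexa Fluor 680, with imaging on a CQ1 microscope at 37°C and 5% CO2 after compound addition. Tubulin, mitochondrial-mass and membrane-permeability phenotypes are per cents of healthy-nucleus cells.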

U2OS = assay: Multiplex assay against U2OS; assay type: toxicity, cell-based; details: human; procedure, shortened: as §1
[1] = 12 h, 1 µM, compound concentration 1 uM
[2] = 12 h, 10 µM, compound concentration 10 uM
[3] = 24 h, 1 µM, compound concentration 1 uM
[4] = 24 h, 10 µM, compound concentration 10 uM
[5] = 48 h, 1 µM, compound concentration 1 uM
[6] = 48 h, 10 µM, compound concentration 10 uM

## COc1c(Nc2ccc(S(C)(=O)=O)nc2C)ncnc1OC1CCN(C(=O)OC(C)C)CC1 [ADP-597]
Fibroblast; [1]
  Population Apoptotic (%): 57% and 42%
  Population Fragmented Nuclei (%): 14% and 27%
  Population Healthy Nuclei (%): 71% and 40%
  Population Hoechst High Intensity Objects (%): 3% and 4%
  Population Membrane Permeable-Phenotype (%): 0% and 2%
  Population Mitochondria Different-Phenotype (%): 10% and 7%
  Population Mitotic Cells (%): 42% and 57%
  Population Normal (%): 96% and 95%
  Population Pyknosed Nuclei (%): 14% and 33%
  Population Tubulin-Different-Phenotype (%): 34% and 27%
  Total Cell Count: 133 and 105
Fibroblast; [2]
  Population Apoptotic (%): 44% and 39%
  Population Fragmented Nuclei (%): 21% and 43%
  Population Healthy Nuclei (%): 58% and 27%
  Population Hoechst High Intensity Objects (%): 2%
  Population Membrane Permeable-Phenotype (%): 0% and 11%
  Population Mitochondria Different-Phenotype (%): 15% and 14%
  Population Mitotic Cells (%): 56% and 60%
  Population Normal (%): 97% and 98%
  Population Pyknosed Nuclei (%): 20% and 28%
  Population Tubulin-Different-Phenotype (%): 54% and 77%
  Total Cell Count: 127 and 100
Fibroblast; [3]
  Population Apoptotic (%): 47% and 37%
  Population Fragmented Nuclei (%): 17% and 25%
  Population Healthy Nuclei (%): 67% and 50%
  Population Hoechst High Intensity Objects (%): 4% and 10%
  Population Membrane Permeable-Phenotype (%): 0% and 10%
  Population Mitochondria Different-Phenotype (%): 1% and 2%
  Population Mitotic Cells (%): 52% and 62%
  Population Normal (%): 95% and 89%
  Population Pyknosed Nuclei (%): 15% and 24%
  Population Tubulin-Different-Phenotype (%): 27% and 48%
  Total Cell Count: 146 and 109
Fibroblast; [4]
  Population Apoptotic (%): 52% and 27%
  Population Fragmented Nuclei (%): 20% and 49%
  Population Healthy Nuclei (%): 60% and 31%
  Population Hoechst High Intensity Objects (%): 5% and 6%
  Population Membrane Permeable-Phenotype (%): 0% and 10%
  Population Mitochondria Different-Phenotype (%): 5% and 3%
  Population Mitotic Cells (%): 47% and 72%
  Population Normal (%): 94% and 93%
  Population Pyknosed Nuclei (%): 18% and 19%
  Population Tubulin-Different-Phenotype (%): 41% and 75%
  Total Cell Count: 131 and 99
Fibroblast; [5]
  Population Apoptotic (%): 64% and 42%
  Population Fragmented Nuclei (%): 25% and 28%
  Population Healthy Nuclei (%): 63% and 51%
  Population Hoechst High Intensity Objects (%): 2% and 9%
  Population Membrane Permeable-Phenotype (%): 0% and 2%
  Population Mitochondria Different-Phenotype (%): 4% and 0%
  Population Mitotic Cells (%): 35% and 57%
  Population Normal (%): 97% and 90%
  Population Pyknosed Nuclei (%): 11% and 20%
  Population Tubulin-Different-Phenotype (%): 30% and 59%
  Total Cell Count: 152 and 102
Fibroblast; [6]
  Population Apoptotic (%): 73% and 75%
  Population Fragmented Nuclei (%): 29% and 56%
  Population Healthy Nuclei (%): 58% and 36%
  Population Hoechst High Intensity Objects (%): 8% and 2%
  Population Membrane Permeable-Phenotype (%): 0% and 2%
  Population Mitochondria Different-Phenotype (%): 20% and 18%
  Population Mitotic Cells (%): 26% and 25%
  Population Normal (%): 91% and 97%
  Population Pyknosed Nuclei (%): 12% and 7%
  Population Tubulin-Different-Phenotype (%): 57% and 84%
  Total Cell Count: 131 and 108
U2OS; [1]
  Population Apoptotic (%): 82% and 75%
  Population Fragmented Nuclei (%): 23% and 13%
  Population Healthy Nuclei (%): 68% and 78%
  Population Hoechst High Intensity Objects (%): 2% and 3%
  Population Membrane Permeable-Phenotype (%): 7% and 11%
  Population Mitochondria Different-Phenotype (%): 1%
  Population Mitotic Cells (%): 17% and 25%
  Population Normal (%): 97% and 96%
  Population Pyknosed Nuclei (%): 8%
  Population Tubulin-Different-Phenotype (%): 5% and 2%
  Total Cell Count: 208 and 95
U2OS; [2]
  Population Apoptotic (%): 93% and 85%
  Population Fragmented Nuclei (%): 27% and 10%
  Population Healthy Nuclei (%): 60% and 77%
  Population Hoechst High Intensity Objects (%): 8% and 4%
  Population Membrane Permeable-Phenotype (%): 7%
  Population Mitochondria Different-Phenotype (%): 2% and 3%
  Population Mitotic Cells (%): 6% and 14%
  Population Normal (%): 91% and 95%
  Population Pyknosed Nuclei (%): 11%
  Population Tubulin-Different-Phenotype (%): 4% and 1%
  Total Cell Count: 266 and 128
U2OS; [3]
  Population Apoptotic (%): 88% and 80%
  Population Fragmented Nuclei (%): 24% and 12%
  Population Healthy Nuclei (%): 67% and 79%
  Population Hoechst High Intensity Objects (%): 3%
  Population Membrane Permeable-Phenotype (%): 7% and 8%
  Population Mitochondria Different-Phenotype (%): 3%
  Population Mitotic Cells (%): 11% and 20%
  Population Normal (%): 96%
  Population Pyknosed Nuclei (%): 7% and 8%
  Population Tubulin-Different-Phenotype (%): 3% and 5%
